Measurements from PMC6045484 (ACS Omega, 2018).
≈ marks a conversion by molar mass, not a printed value.

Legend:
[1] = system: P. falciparum (W2); experiment: in vitro antimalarial activity, plasmodial LDH; type: cell-based, Plasmodium falciparum; details: Plasmodium falciparum, W2, 72 h, read-out: P. falciparum (W2) IC50, CQ-resistant W2 strain, 72 h
In short: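 P. falciparum-infected erythrocytes (2% parasitemia, 2% hematocrit) in RPMI 1640 with 10% human serum and 60 μg/mL amikacin. Exposed to test compound dilutions for 72 h at 37 °C under 90% N2/5% O2/5% CO2. LDH measured with Malstat reagent (30 min, room temperature), then NBT/PES for 1 h in the dark, stopped with 5% acetic acid, read at 650 nm. IC50 from dose-response curves.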

[2] = system: C. neoformans ATCC90113; experiment: in vitro antifungal activity; type: cell-based, Cryptococcus neoformans; details: Cryptococcus neoformans; for IC50: ATCC90113, read-out: C. neoformans IC50; for MFC: ATCC90113, read-out: C. neoformans MFC; for MIC: ATCC90113, read-out: C. neoformans MIC
In short: (§1)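 Modified NCCLS broth method in Sabouraud dextrose. Inoculum set by OD630 to 1.5 × 10^3 CFU/mL. Test compound serially diluted in 20% DMSO/saline, duplicate wells, up to 20 μg/mL. Incubated 70–74 h at 35 °C; 530 nm read before and after. IC50 is 50% growth inhibition; MIC is no detectable growth. MFC from clear wells subcultured on agar. Amphotericin B control.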

[3] = system: A. fumigatus ATCC 90906; experiment: in vitro antifungal activity; type: cell-based, Aspergillus fumigatus; details: Aspergillus fumigatus; for IC50: ATCC90906, read-out: A. fumigatus IC50; for MFC: ATCC90906, read-out: A. fumigatus MFC; for MIC: ATCC90906, read-out: A. fumigatus MIC
In short: as §1

[4] = system: SA (ATCC29213); experiment: in vitro antibacterial activity; type: cell-based; details: Staphylococcus aureus; for IC50: ATCC29213, read-out: IC50 (concentration that affords 50% growth inhibition), SA; for MBC: ATCC29213, read-out: MBC (minimum bactericidal concentration), SA; for MIC: ATCC29213, read-out: MIC, SA
In short: (§2)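 Test compound serially diluted in 20% DMSO/saline and plated in duplicate, up to 20 μg/mL. Inoculum in cation-adjusted Mueller–Hinton broth, pH 7.3, set by OD630 to 5 × 10^5 CFU/mL. Incubated 16–20 h at 35 °C; 530 nm read before and after. IC50 is 50% growth inhibition; MIC is no detectable growth. MBC from clear wells subcultured on agar. Ciprofloxacin control.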

[5] = system: M. intracellulare (ATCC23068); experiment: in vitro antibacterial activity, modified alamarBlue procedure; type: cell-based, Mycobacterium intracellulare; details: Mycobacterium intracellulare; for IC50: ATCC23068, read-out: IC50 (concentration that affords 50% growth inhibition), M. intracellulare; for MBC: ATCC23068, read-out: MBC (minimum bactericidal concentration), M. intracellulare; for MIC: ATCC23068, read-out: MIC, M. intracellulare
In short: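 Modified alamarBlue microplate method. Test compound serially diluted in 20% DMSO/saline, duplicate wells, up to 20 μg/mL. Inoculum 2.0 × 10^6 CFU/mL in Middlebrook 7H9 with OADC, pH 7.3, containing 5% alamarBlue. Incubated 70–74 h at 37 °C, 10% CO2; fluorescence 544ex/590em read before and after. MIC: no blue-to-pink change. MBC by subculturing blue wells on agar. Ciprofloxacin control.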

[6] = system: MRSA (ATCC33591); experiment: in vitro antibacterial activity; type: cell-based, methicillin-resistant Staphylococcus aureus; details: Staphylococcus aureus, ATCC33591|MRSA, read-out: MIC, MRSA
In short: as §2

[7] = system: C. albicans ATCC90028; experiment: in vitro antifungal activity; type: cell-based, Candida albicans; details: Candida albicans; for IC50: ATCC90028, read-out: C. albicans IC50; for MFC: ATCC90028, read-out: C. albicans MFC; for MIC: ATCC90028, read-out: C. albicans MIC
In short: as §1

[8] = system: SK-MEL, KB, BT-549, SK-OV-3, VERO and LLC-PK1 cells; experiment: cytotoxicity, neutral red uptake assay; type: cell-based, mammalian; details: highest test concentration 4760 ng/mL
In short: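 Cells seeded at 25 000/well and allowed 24 h to reach confluence. Test compound was then added and incubated 48 h. Viable cells were counted by a modified neutral red uptake method. The panel was four human cancer lines and two noncancerous mammalian kidney lines. Doxorubicin served as positive control and DMSO as negative control.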

[9] = system: P. falciparum (D6); experiment: in vitro antimalarial activity, plasmodial LDH; type: cell-based, Plasmodium falciparum; details: Plasmodium falciparum, D6, 72 h, read-out: P. falciparum (D6) IC50
[10] = system: L. donovani promastigotes; experiment: in vitro antileishmanial activity, alamarBlue assay; type: cell-based, Leishmania donovani; details: Leishmania donovani, 48 h; for IC50: read-out: L. donovani IC50, promastigotes, 48 h; for IC90: read-out: L. donovani IC90, promastigotes, 48 h

SMILES | IC50 [1] | IC50 [2] | MFC [2] | MIC [2] | IC50 [3] | MFC [3] | MIC [3] | IC50 [4] | MBC [4] | MIC [4] | IC50 [5] | MBC [5] | MIC [5] | MIC [6] | IC50 [7] | MFC [7] | MIC [7] | cytotoxicity CTX [8] | IC50 [9] | IC50 [10] | also measured
CCCCCOc1c(OC)cc(NC(C)CCCNC(=O)C(N)Cc2ccccc2)c2nc(C(C)(C)C)ccc12 (stereo not drawn) [compound 97, 2-Amino-N-(4-(2-tert-butyl-6-methoxy-5-(pentyloxy)quinolin-8-ylamino)pentyl)-3-phenylpropanamide] | 1.3 µg/mL (≈ 2.37 µM) | 2.29 µg/mL (≈ 4.17 µM) | 2.5 µg/mL (≈ 4.56 µM) | 2.5 µg/mL (≈ 4.56 µM) | > 20 µg/mL | > 20 µg/mL | > 20 µg/mL | 5.81 µg/mL (≈ 10.6 µM) | > 20 µg/mL | 10 µg/mL (≈ 18.2 µM) | 14.9 µg/mL (≈ 27.2 µM) | > 20 µg/mL | > 20 µg/mL | 20 µg/mL (≈ 36.4 µM) | > 20 µg/mL | > 20 µg/mL | > 20 µg/mL | NC (NC, not cytotoxic up to 4760 ng/mL (4.76 μg/mL)) | 2.5 µg/mL (≈ 4.56 µM) | 4 µg/mL (≈ 7.29 µM) | IC90 [10]: 6.5 µg/mL (≈ 11.8 µM)
CCCCCCCOc1c(OC)cc(NC(C)CCCN)c2nc(C(C)(C)C)cc(C)c12 (stereo not drawn) [compound 53, N^4-(5-Heptyloxy-2-tert-butyl-6-methoxy-4-methylquinolin-8-yl)pentane-1,4-diamine] | 1.3 µg/mL (≈ 2.93 µM) | 0.67 µg/mL (≈ 1.51 µM) | 1.25 µg/mL (≈ 2.82 µM) | 1.25 µg/mL (≈ 2.82 µM) | 19.3 µg/mL (≈ 43.5 µM) | > 20 µg/mL | > 20 µg/mL | 1.33 µg/mL (≈ 3 µM) | 5 µg/mL (≈ 11.3 µM) | 2.5 µg/mL (≈ 5.63 µM) | 3.12 µg/mL (≈ 7.03 µM) | 5 µg/mL (≈ 11.3 µM) | 5 µg/mL (≈ 11.3 µM) | 2.5 µg/mL (≈ 5.63 µM) | 5.06 µg/mL (≈ 11.4 µM) | 10 µg/mL (≈ 22.5 µM) | 10 µg/mL (≈ 22.5 µM) | NC (NC, not cytotoxic up to 4760 ng/mL (4.76 μg/mL)) | 2 µg/mL (≈ 4.51 µM) | 0.84 µg/mL (≈ 1.89 µM) | IC90 [10]: 1.95 µg/mL (≈ 4.4 µM)
CCCCCCCCOc1c(OC)cc(NC(C)CCCN)c2nc(C(C)(C)C)cc(C)c12 (stereo not drawn) [compound 54, N^4-(5-Octyloxy-2-tert-butyl-6-methoxy-4-methylquinolin-8-yl)pentane-1,4-diamine] | > 4.76 µg/mL | 9.96 µg/mL (≈ 21.8 µM) | > 20 µg/mL | > 20 µg/mL | > 20 µg/mL | > 20 µg/mL | > 20 µg/mL | > 20 µg/mL | > 20 µg/mL | > 20 µg/mL | 18.6 µg/mL (≈ 40.6 µM) | > 20 µg/mL | > 20 µg/mL | > 20 µg/mL | > 20 µg/mL | > 20 µg/mL | > 20 µg/mL | NC (NC, not cytotoxic up to 4760 ng/mL (4.76 μg/mL)) | > 4.76 µg/mL | 9.74 µg/mL (≈ 21.3 µM) | IC90 [10]: 15.6 µg/mL (≈ 34 µM)
CCCCCCCCOc1c(OC)cc(NC(C)CCCNC(=O)C(N)CCSC)c2nc(C(C)(C)C)ccc12 (stereo not drawn) [compound 120, 2-Amino-N-(4-(2-tert-butyl-6-methoxy-5-(octyloxy)quinolin-8-ylamino)pentyl)-4-(methylthio)butanamide] | 0.15 µg/mL (≈ 0.261 µM) | 2.74 µg/mL (≈ 4.77 µM) | 5 µg/mL (≈ 8.7 µM) | 5 µg/mL (≈ 8.7 µM) | > 20 µg/mL | > 20 µg/mL | > 20 µg/mL | 11.7 µg/mL (≈ 20.3 µM) | > 20 µg/mL | 20 µg/mL (≈ 34.8 µM) | 20 µg/mL (≈ 34.8 µM) | > 20 µg/mL | > 20 µg/mL | 20 µg/mL (≈ 34.8 µM) | > 20 µg/mL | > 20 µg/mL | > 20 µg/mL | NC (NC, not cytotoxic up to 4760 ng/mL (4.76 μg/mL)) | 0.16 µg/mL (≈ 0.278 µM) | 6.99 µg/mL (≈ 12.2 µM) | IC90 [10]: 26.4 µg/mL (≈ 46 µM)
CCCCCCCCOc1c(OC)cc(NC(C)CCCNC(=O)C(N)C(C)CC)c2nc(C(C)(C)C)ccc12 (stereo not drawn) [compound 119, 2-Amino-N-(4-(2-tert-butyl-6-methoxy-5-(octyloxy)quinolin-8-ylamino)pentyl)-3-methylpentanamide] | > 4.76 µg/mL | 2.87 µg/mL (≈ 5.15 µM) | 10 µg/mL (≈ 18 µM) | 10 µg/mL (≈ 18 µM) | > 20 µg/mL | > 20 µg/mL | > 20 µg/mL | 5.03 µg/mL (≈ 9.03 µM) | > 20 µg/mL | > 20 µg/mL | > 20 µg/mL | > 20 µg/mL | > 20 µg/mL | > 20 µg/mL | > 20 µg/mL | > 20 µg/mL | > 20 µg/mL | NC (NC, not cytotoxic up to 4760 ng/mL (4.76 μg/mL)) | > 4.76 µg/mL | 6.04 µg/mL (≈ 10.8 µM) | IC90 [10]: 26.9 µg/mL (≈ 48.4 µM)
CCCCCOc1c(OC)cc(NC(C)CCCNC(=O)C(N)CCCNC(=N)N)c2nc(C(C)(C)C)ccc12 (stereo not drawn) [compound 94, 2-Amino-N-(4-(2-tert-butyl-6-methoxy-5-(pentyloxy)quinolin-8-ylamino)pentyl)-5-guanidinopentanamide] | 4 µg/mL (≈ 7.17 µM) | 1.41 µg/mL (≈ 2.53 µM) | 2.5 µg/mL (≈ 4.48 µM) | 2.5 µg/mL (≈ 4.48 µM) | > 20 µg/mL | > 20 µg/mL | > 20 µg/mL | 5.85 µg/mL (≈ 10.5 µM) | 20 µg/mL (≈ 35.9 µM) | 10 µg/mL (≈ 17.9 µM) | 11.2 µg/mL (≈ 20.1 µM) | 20 µg/mL (≈ 35.9 µM) | 20 µg/mL (≈ 35.9 µM) | 10 µg/mL (≈ 17.9 µM) | 18.6 µg/mL (≈ 33.4 µM) | 20 µg/mL (≈ 35.9 µM) | 20 µg/mL (≈ 35.9 µM) | NC (NC, not cytotoxic up to 4760 ng/mL (4.76 μg/mL)) | 4.76 µg/mL (≈ 8.53 µM) | 18 µg/mL (≈ 32.3 µM) | IC90 [10]: 32 µg/mL (≈ 57.4 µM)
CCCCCCCCOc1c(OC)cc(NC(C)CCCNC(=O)C(N)Cc2cc3ccccc3[nH]2)c2nc(C(C)(C)C)ccc12 (stereo not drawn) [compound 122, 2-Amino-N-(4-(2-tert-butyl-6-methoxy-5-(octyloxy)quinolin-8-ylamino)pentyl)-3-(1H-indol-2-yl)propanamide] | > 4.76 µg/mL | 6.8 µg/mL (≈ 10.8 µM) | > 20 µg/mL | 20 µg/mL (≈ 31.8 µM) | > 20 µg/mL | > 20 µg/mL | > 20 µg/mL | 12 µg/mL (≈ 19 µM) | > 20 µg/mL | 20 µg/mL (≈ 31.8 µM) | > 20 µg/mL | > 20 µg/mL | > 20 µg/mL | 20 µg/mL (≈ 31.8 µM) | > 20 µg/mL | > 20 µg/mL | > 20 µg/mL | NC (NC, not cytotoxic up to 4760 ng/mL (4.76 μg/mL)) | > 4.76 µg/mL | 9.32 µg/mL (≈ 14.8 µM) | IC90 [10]: 25.7 µg/mL (≈ 40.8 µM)
CCCCCCCCOc1c(OC)cc(NC(C)CCCNC(=O)C2CCCN2)c2nc(C(C)(C)C)ccc12 (stereo not drawn) [compound 123, N-(4-(2-tert-Butyl-6-methoxy-5-(octyloxy)quinolin-8-ylamino)pentyl)pyrrolidine-2-carboxamide] | > 4.76 µg/mL | 2.89 µg/mL (≈ 5.34 µM) | 5 µg/mL (≈ 9.25 µM) | 5 µg/mL (≈ 9.25 µM) | > 20 µg/mL | > 20 µg/mL | > 20 µg/mL | 10.4 µg/mL (≈ 19.3 µM) | 20 µg/mL (≈ 37 µM) | 20 µg/mL (≈ 37 µM) | > 20 µg/mL | > 20 µg/mL | > 20 µg/mL | 10 µg/mL (≈ 18.5 µM) | > 20 µg/mL | > 20 µg/mL | > 20 µg/mL | NC (NC, not cytotoxic up to 4760 ng/mL (4.76 μg/mL)) | > 4.76 µg/mL | 12.4 µg/mL (≈ 22.9 µM) | IC90 [10]: 38.4 µg/mL (≈ 71 µM)
